CHT block: inhibitors of human choline transporter CHT | B-score at 10 µM | High affinity choline transporter 1 (Homo sapiens), Q9GZV3 | CHT-expressing cells, membrane potential dye, choline response; stronger effect = lower value | hit rate 0.86% among 310,000;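 active means B-score over 3 SD under the library average, and starting fluorescence ratio not unusually high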;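 further: choline stimulus applied at its EC90 after an EC20 pre-addition; B-score computed on integrated fluorescence ratio after choline addition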
TNAP inh hiacc: human TNAP enzyme inhibitors, primary screen, biochemical, luminescent, high phosphate acceptor level, uHTS | hit rate 0.03% among 200,000 | purified TNAP, CDP-star luminescence, 1 M DEA | Alkaline phosphatase, tissue-nonspecific isozyme (Homo sapiens), P05186 | AID 1135, 2008 | inhibition, % at 20 µM;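 active means over 50% inhibition of tissue-nonspecific alkaline phosphatase at 20 µM in the single-dose screen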
Target sequence (P05186 whole entry, looked up): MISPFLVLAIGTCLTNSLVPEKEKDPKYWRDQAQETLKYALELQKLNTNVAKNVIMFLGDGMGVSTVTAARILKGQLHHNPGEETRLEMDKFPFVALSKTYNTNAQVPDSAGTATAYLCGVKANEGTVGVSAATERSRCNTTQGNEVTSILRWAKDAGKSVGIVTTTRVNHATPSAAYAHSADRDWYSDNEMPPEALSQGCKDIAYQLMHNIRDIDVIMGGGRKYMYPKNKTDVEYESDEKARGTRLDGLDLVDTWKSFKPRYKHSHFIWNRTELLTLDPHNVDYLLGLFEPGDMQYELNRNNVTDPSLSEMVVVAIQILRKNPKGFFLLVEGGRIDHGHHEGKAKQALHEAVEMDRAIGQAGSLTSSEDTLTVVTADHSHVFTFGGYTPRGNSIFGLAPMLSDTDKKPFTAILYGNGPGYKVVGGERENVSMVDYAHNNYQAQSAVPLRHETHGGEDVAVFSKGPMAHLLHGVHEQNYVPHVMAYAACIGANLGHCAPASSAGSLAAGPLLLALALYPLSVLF
TNAP inh noacc: human TNAP enzyme inhibitors, primary screen, biochemical, luminescent, no phosphate acceptor, uHTS. AID 1012, 2008. hit rate 0.26% among 200,000. purified TNAP, CDP-star luminescence, 30 min. inhibition, % at 20 µM;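 active means tissue-nonspecific alkaline phosphatase inhibition above about 50% at 20 µM in the single-dose screen, limit read from the data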
CHT PAM: CHT positive allosteric modulators, primary screen, cell-based, membrane potential dye, choline EC20 | High affinity choline transporter 1 (Homo sapiens), Q9GZV3 | CHT-expressing cells; stronger effect = higher value; LV-AA mutant CHT in HEK293 cells | B-score at 10 µM | hit rate 0.49% among 310,000;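 active means initial fluorescence not abnormally high and integrated response B-score, plate-corrected, over 3 SD above library mean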
TNAP act hiacc: TNAP activators at high phosphate acceptor level, primary screen, biochemical, luminescence, uHTS; activation factor at 20 µM; 200,000 tested, under 10 active; purified TNAP, CDP-star luminescence, 1 M DEA, 30 min; stronger effect = higher value; 0 = EDTA background, 1 = DMSO-only activity;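 active means activation factor at least 2 at 20 µM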
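Assay system: human TNAP; Input: enzyme diluted 1/800 final; Reagent: CDP-star luminogenic substrate at 100 µM final; Timing: 30 min, room temperature; Signal: luminescence; Evaluation: TNAP activation factor scaled between EDTA and DMSO control wells.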
ABCB6 inh MLPCN: ABCB6 transporter inhibitors, primary screen, K562-ABCB6 cells, flow cytometry, MLPCN library; K562-ABCB6 porphyrin accumulation, 1 h; stronger effect = lower value; fluorescence ratio to DMSO, % at 10 µM; hit rate 0.19% among 360,000;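 active means fluorescence ratio to DMSO below 75%, the collection mean minus 3 SD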;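 further: signal is porphyrin accumulated inside mitochondria; lower ratio means ABCB6 inhibition with less porphyrin fluorescence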
Of the large screens only hits and unclear results are named; the others gave an inactive call; ! = a repeat was not active. This is a sample that favours compounds with a hit; in the whole collection about 1.4% have one here.

COc1ccccc1C(=O)Nc1ccnn1C1CCN(Cc2cc(C)c(C)cc2C)CC1	CHT block -5.27 (no result: TNAP inh hiacc, TNAP inh noacc, TNAP act hiacc)
CN1C(=S)N(c2cccnc2)C(=O)/C1=C\c1ccc(C(C)(C)C)cc1	none
Cc1ccc(O)c(Cc2cc(C)cc(Cc3cc(C)ccc3O)c2O)c1	none (no result: CHT block, TNAP inh hiacc, TNAP inh noacc, CHT PAM, TNAP act hiacc)
O=C(c1ccc2c3n(nc2c1)-c1ccccc1CO3)N1CCCCC1	CHT block -5.3 (no result: TNAP inh hiacc, TNAP inh noacc, TNAP act hiacc)
O=c1cc(/N=C/c2coc3c(ccc4ccccc43)c2=O)[nH]c(=S)[nH]1	TNAP inh noacc 53
CCOC(=O)c1sc2nc3n(c(=O)c2c1C)CCC3	none
CCCNC(=O)Nc1nc(C(N)c2ccc(OC)cc2)cs1 (configuration not stated)	none (no result: CHT block, TNAP inh hiacc, TNAP inh noacc, CHT PAM, TNAP act hiacc)
CCNC(=O)C1CCCN(C(=O)c2ccc3c(c2)CCO3)CC1 (configuration not stated)	none (no result: CHT block, TNAP inh hiacc, TNAP inh noacc, CHT PAM, TNAP act hiacc)
O=C(O)c1cc(-c2ccc(Cl)cc2)n[nH]1	TNAP inh noacc 83
CCCNC(=O)COCc1cc(-c2ccc3c(c2)OCO3)on1	none (no result: TNAP inh hiacc, TNAP inh noacc, TNAP act hiacc)
Cc1cccc(N(C)c2cc(C)nc3nc(C)nn23)c1	none
Cn1c(=O)c(C(=O)COC(=O)c2cc(-c3ccco3)nc3ccccc23)c(N)n(CC2CC2)c1=O	CHT block -5.55 (no result: ABCB6 inh MLPCN)
CC(=O)c1ccc(NC(=O)CN2C(=O)NC3(CCc4ccccc43)C2=O)cc1 (configuration not stated)	none (no result: CHT block, TNAP inh hiacc, TNAP inh noacc, CHT PAM, TNAP act hiacc)
O=C(N/N=C/c1ccc(O)c(O)c1)c1ccc(CSc2cccc3cccnc23)cc1	TNAP inh noacc 57.3
OC(c1cccc(F)c1)c1ncc(-c2ccc(C(F)(F)F)cc2)[nH]1 (configuration not stated)	none (no result: CHT block, TNAP inh hiacc, TNAP inh noacc, CHT PAM, TNAP act hiacc)
CN(C)c1nc(N)nc(CSc2n[nH]c(-c3ccccc3)n2)n1	TNAP inh noacc 68
CCOc1ccc(-n2cc(-c3ccc(OC)c(OC)c3)[nH]c2=S)cc1	TNAP inh noacc 61.6
COc1ccc(C(NC(=O)/C=C\c2ccco2)c2ccc(OC)c(OC)c2)cc1 (configuration not stated)	ABCB6 inh MLPCN 61
Oc1ccc(N2CCN(c3ccnc4cc(Cl)ccc34)CC2)cc1	none (no result: TNAP inh hiacc, TNAP inh noacc, TNAP act hiacc)
O=C(CC(Sc1ccc(Br)cc1)C(=O)O)c1ccc(Br)cc1 (configuration not stated)	CHT block -7 (no result: TNAP inh hiacc, TNAP inh noacc, TNAP act hiacc, ABCB6 inh MLPCN)
Oc1ccc(N=Nc2ccccc2)cc1	none (no result: TNAP inh hiacc, TNAP inh noacc, TNAP act hiacc)
Cc1ccc(-c2nc(SCC(=O)c3c(N)n(C)c(=O)n(C)c3=O)n[nH]2)cc1	TNAP inh noacc 88
Cc1cc(C)c2c(n1)nn1c(NCCCN(C)C)cc(C)nc21	CHT PAM 8.1
COc1cc([N+](=O)[O-])ccc1-c1ccc(/C=N\n2cnnc2)o1	none (no result: TNAP inh hiacc, TNAP inh noacc, TNAP act hiacc)
O=[N+]([O-])c1cc(Cl)cc(/C=N/NC(=S)Nc2ccc(S(=O)(=O)N3CCOCC3)cc2)c1O	CHT block -8.77 (no result: TNAP inh hiacc, TNAP inh noacc, TNAP act hiacc)
COc1ccc(-c2cc(C(=O)NN)[nH]n2)cc1	TNAP inh noacc 93
COc1cc(/C=N/NC(=O)c2ccccn2)ccc1OC(=O)c1cccs1	none (no result: TNAP inh hiacc, TNAP inh noacc, TNAP act hiacc)
COc1cc(NC(=S)NCCCN2CCOCC2)cc(OC)c1	ABCB6 inh MLPCN 62.0
CCN(CC)c1ccc(/C=C2\C(=O)c3ccc(C(=O)O)cc3C2=O)cc1	TNAP inh noacc 57.0
CCOc1ccccc1C(C(=O)NC1CCCCC1)N(C(=O)c1csnn1)C1CC1 (configuration not stated)	none (no result: TNAP inh hiacc, TNAP inh noacc, TNAP act hiacc)

Source: PubChem (several laboratories)
